Source: ChEMBL document CHEMBL1764988, “Synthesis of 2-(substituted phenyl)-3,5,5-trimethylmorpholine analogues and their effects on monoamine uptake, nicotinic acetylcholine receptor function, and behavioral effects of nicotine” (J Med Chem, 2011)

Experiments:
[1] = molecular target: Nicotinic acetylcholine receptor alpha-1/beta-1 (Homo sapiens, UniProt P02708+P11230); assay: Antagonist activity at human alpha1beta1 nAChR in HEK293 cells assessed as inhibition of carbamylcholine-induced radiolabeled Rb ion efflux; assay type: functional, cell-based
Chain of Nicotinic acetylcholine receptor alpha-1/beta-1 (P02708 whole entry): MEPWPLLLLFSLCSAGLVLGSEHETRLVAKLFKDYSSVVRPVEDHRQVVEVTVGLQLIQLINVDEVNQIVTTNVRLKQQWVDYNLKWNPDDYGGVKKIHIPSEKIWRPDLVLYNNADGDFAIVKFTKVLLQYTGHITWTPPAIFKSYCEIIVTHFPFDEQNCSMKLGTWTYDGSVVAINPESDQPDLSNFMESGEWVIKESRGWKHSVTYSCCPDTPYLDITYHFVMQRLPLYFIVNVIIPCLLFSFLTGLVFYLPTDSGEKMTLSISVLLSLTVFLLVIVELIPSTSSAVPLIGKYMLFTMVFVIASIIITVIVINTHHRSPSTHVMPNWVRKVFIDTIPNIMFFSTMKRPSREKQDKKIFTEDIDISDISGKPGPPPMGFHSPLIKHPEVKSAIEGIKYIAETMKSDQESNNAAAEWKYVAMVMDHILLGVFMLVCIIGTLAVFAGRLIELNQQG
Chain of Nicotinic acetylcholine receptor alpha-1/beta-1 (P11230 whole entry): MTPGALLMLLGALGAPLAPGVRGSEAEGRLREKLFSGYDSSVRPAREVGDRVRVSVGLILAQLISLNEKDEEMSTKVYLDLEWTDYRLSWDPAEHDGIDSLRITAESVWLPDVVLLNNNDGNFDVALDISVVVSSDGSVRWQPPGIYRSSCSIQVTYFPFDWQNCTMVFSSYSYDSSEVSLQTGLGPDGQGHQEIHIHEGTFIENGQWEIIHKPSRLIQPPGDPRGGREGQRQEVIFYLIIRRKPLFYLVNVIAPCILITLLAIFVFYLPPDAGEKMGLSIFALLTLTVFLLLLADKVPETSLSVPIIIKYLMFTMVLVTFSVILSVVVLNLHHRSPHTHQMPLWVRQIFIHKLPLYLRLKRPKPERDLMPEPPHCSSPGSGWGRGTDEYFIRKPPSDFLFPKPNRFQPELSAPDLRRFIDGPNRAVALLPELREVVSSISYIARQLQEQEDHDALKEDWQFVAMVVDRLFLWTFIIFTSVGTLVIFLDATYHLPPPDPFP
Method in brief: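 86Rb+ efflux from human nAChR subtypes naturally or heterologously expressed in human cell lines. Cells were stimulated with a subtype-specific EC80–EC90 concentration of the full agonist carbamylcholine, alone or with test ligand (log molar series). Specific efflux was expressed as percent of control. IC50 values are means from three independent experiments; SEM is given as a multiplication/division factor.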

[2] = organism: Mus musculus; assay: Antinociceptive activity in ICR mouse assessed as inhibition of nicotine-induced response by tail flick test; assay type: functional
Method in brief: (§1)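 Male ICR mice (20–25 g) were used to test blockade of acute nicotine effects (tail-flick, hot-plate, locomotor activity, body temperature). At least four doses of test compound were given, with at least eight mice per dose group. Results were expressed as AD50 (mg/kg) with confidence limits, or as % effect at the highest dose tested.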

[3] = organism: Mus musculus; assay: Antinociceptive activity in ICR mouse assessed as inhibition of nicotine-induced response by hotplate test; assay type: functional; method in brief: as §1
[4] = organism: Mus musculus; assay: Effect on behavioral activity in ICR mouse assessed as inhibition of nicotine-induced locomotory response; assay type: functional; method in brief: as §1
[5] = organism: Mus musculus; assay: Effect on body temperature in ICR mouse assessed as inhibition of nicotine-induced hypothermic response; assay type: functional; method in brief: as §1
[6] = molecular target: Sodium-dependent dopamine transporter (Homo sapiens, UniProt Q01959); assay: Inhibition of human DAT in HEK293 cells assessed as inhibition of [3H]dopamine uptake; assay type: cell-based
Chain of Sodium-dependent dopamine transporter (Q01959 whole entry): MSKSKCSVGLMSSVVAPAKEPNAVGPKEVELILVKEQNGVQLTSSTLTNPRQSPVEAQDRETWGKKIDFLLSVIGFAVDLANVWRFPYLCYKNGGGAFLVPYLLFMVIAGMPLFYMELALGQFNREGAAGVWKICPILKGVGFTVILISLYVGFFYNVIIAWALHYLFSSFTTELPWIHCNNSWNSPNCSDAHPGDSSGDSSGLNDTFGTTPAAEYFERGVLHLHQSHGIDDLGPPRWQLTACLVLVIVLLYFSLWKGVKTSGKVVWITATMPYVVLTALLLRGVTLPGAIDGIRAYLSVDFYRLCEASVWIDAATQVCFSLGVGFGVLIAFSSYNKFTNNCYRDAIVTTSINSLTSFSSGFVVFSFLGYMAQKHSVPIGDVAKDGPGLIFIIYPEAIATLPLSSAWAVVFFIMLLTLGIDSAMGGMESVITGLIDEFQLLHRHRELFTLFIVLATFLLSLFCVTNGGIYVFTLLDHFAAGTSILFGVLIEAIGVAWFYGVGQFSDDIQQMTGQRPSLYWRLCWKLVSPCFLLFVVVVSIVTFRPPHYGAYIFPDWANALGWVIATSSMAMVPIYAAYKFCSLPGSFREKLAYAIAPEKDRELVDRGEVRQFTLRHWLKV
Method in brief: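 [3H]DA, [3H]NE or [3H]5HT uptake was measured by the corresponding human transporter stably expressed in HEK-293 cells. Values are mean ± standard error of three independent experiments, each run in triplicate.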

Structure (SMILES)	IC50 [1] [µM]	AD50 [2] [mg/kg]	AD50 [3] [mg/kg]	AD50 [4] [mg/kg]	AD50 [5] [mg/kg]	IC50 [6] [nM]
C[C@@H]1N(C)C(C)(C)CO[C@@]1(O)c1cccc(Cl)c1	21	0.13	>20	3.8	>20	230
CCC[C@@H]1NC(C)(C)CO[C@@]1(O)c1cccc(Cl)c1	–	0.017	>20	0.49	>20	–
C[C@@H]1NC(C)(C)CO[C@@]1(O)c1cccc(Br)c1	7.3	0.006	>20	2.1	>20	44
C[C@H]1NC(C)(C)CO[C@]1(O)c1cccc(Cl)c1	–	1.26	3.9	>20	>20	–
